Results reported in publication PMC6315297 (AIDS (London, England), 2013).
Peptide text beside a SMILES is read from it.

Target: HLA-A*68:02 (Homo sapiens, UniProt P04439, A269V/D140Y/D185E/E176V/E277Q/E87N/F33Y/G231S/I121R/I166T/I218V/L180W/L300P/L318F/N151K/P208A/P217A/Q86R/R138H/R169H/S129P/T345S/V36M)
Experiment: HLA peptide binding assay
Summary of the method: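 Recombinant biotinylated HLA-A*68:02 heavy chain diluted to 2 nM in a mix of 30 nM β2m and peptide, folded 48 h at 18°C. Folded complexes detected by AlphaScreen with streptavidin donor beads and acceptor beads carrying the conformation-dependent anti-HLA-I antibody W6/32. Beads at final 5 μg/mL, incubated overnight at 18°C. Plates equilibrated to reader temperature 1 h before reading.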

Compound: CC(C)[C@H](NC(=O)[C@H](Cc1ccc(O)cc1)NC(=O)[C@H](Cc1ccccc1)NC(=O)[C@@H](NC(=O)[C@@H](N)CCC(=O)O)[C@@H](C)O)C(=O)N[C@@H](CC(=O)O)C(=O)NCC(=O)N[C@@H](C)C(=O)O [ETFYVDGA] (H-ETFYVDGA-OH)
- Kd: 2 nM
